Marks after values point to notes of the source that are not given here.
How the values were obtained:
Assay type in all cases: in vivo, human
[1] = Pharmacokinetics of elobixibat; settings: for AUC(0–t), back transformed LSM ratio breakfast/no breakfast / Cmax, back transformed LSM ratio breakfast/no breakfast: linear mixed effect model; for fe144h / Ae144h: urine 0-144 h; for fe144h: arithmetic mean; for Ae144h: geometric mean (CV)
How it was run: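 Single oral dose, 2.5–20 mg, with or without breakfast, in crossover. Plasma was drawn predose and at 0.5–12 h on Days –1, 1, 7 and 8, plus daily. Urine was collected daily except Day 7. Analyte was measured by LC–MS/MS (LLOQ 10.0 pg ml–1). Noncompartmental analysis with linear trapezoidal AUC. Dose proportionality (no-breakfast regimen) was assessed by power model or ANOVA on log values. Food effect: mixed model, back-transformed LSM ratios.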

[2] = system: plasma 7α‐hydroxy‐4‐cholesten‐3‐one (C4); test: Food effect on plasma C4, S-test; settings: up to 24 h, AUEC P < 0.001
How it was run: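 Crossover single dose taken 15 min before breakfast or fasting. Plasma was sampled predose and at 0.5–12 h on Days –1, 1, 7 and 8, plus daily. C4 was measured by LC–MS/MS (LLOQ 2 ng ml–1). […] Food effect was assessed by linear mixed model (dose, food, intervention, period fixed; patient random).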

[3] = system: patients with chronic constipation; test: Bowel functions; settings: for proportion of patients with first SBM within 24 h: placebo 40.0%
How it was run: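 Test compound or placebo orally once daily before breakfast for 14 days. Patients recorded the time of each BM (BM, SBM, complete SBM), Bristol Stool Form Scale, straining (five levels), completeness of evacuation and GI symptoms including discomfort (five levels). Bisacodyl suppository rescue was allowed after ≥72 h without BM with symptoms. Descriptive statistics were used.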

[4] = system: patients with chronic constipation; test: Adverse events, M-test
How it was run: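 Patients randomized 5:1 to test compound (2.5, 5, 10, 15 or 20 mg) or placebo. Oral tablet once daily before breakfast for 14 consecutive days, inpatient Day –2 to Day 21. AE type, severity and incidence were recorded with physical exams, vital signs, 12-lead ECG and laboratory tests. Proportions of patients with AEs were tabulated, and dose-dependency was tested by Cochran–Armitage trend test.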

[5] = system: QTcF intervals; test: ECG QTcF evaluation; settings: S-test and M-test, 2.5-20 mg
How it was run: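 12-lead surface ECG in both single- and 14-day dosing tests. QT was Fridericia-corrected by experienced central-laboratory readers. ΔQTcF from baseline was calculated at each time point, and ΔΔQTcF versus placebo was estimated with 90% CI. Categorical counts: absolute QTcF >450, >480 and >500 ms; ΔQTcF >30 and >60 ms.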

[6] = single dose 2.5 mg, before breakfast
[7] = single dose 2.5 mg, no breakfast
[8] = single dose 5 mg, before breakfast
[9] = single dose 10 mg, before breakfast
[10] = single dose 10 mg, no breakfast
[11] = single dose 15 mg, before breakfast
[12] = single dose 15 mg, no breakfast
[13] = single dose 20 mg, before breakfast
[14] = single dose 20 mg, no breakfast
[15] = 2.5 mg once daily 14 days (group n=10)
[16] = 5 mg once daily 14 days (group n=10)
[17] = 10 mg once daily 14 days (group n=9)
[18] = 15 mg once daily 14 days (group n=10)
[19] = 20 mg once daily 14 days (group n=10)

Structure (SMILES): CCCCC1(CCCC)CN(c2ccccc2)c2cc(SC)c(OCC(=O)N[C@@H](C(=O)NCC(=O)O)c3ccccc3)cc2S(=O)(=O)C1 [elobixibat]
- plasma elobixibat concentration, range ([1]; 2.5-20 mg): picomolar range
- quantity of drug excreted in the urine ([1]; all dosing levels, both regimens): less than 0.01%
- slope of the regression line (power model) for Ae144h ([1]; no‐breakfast regimen, 2.5-20 mg, dose proportionality): 0.9321
- fraction of dose excreted in urine (fe) up to 144 h ([1]; no‐breakfast regimen, all dosing groups (2.5-20 mg)): < 0.01%
- t1/2 versus dose ([1]; no‐breakfast regimen, P < 0.001, said to be apparent (LLOQ)): prolonged dose‐dependently
- AUC(0–t), back transformed LSM ratio breakfast/no breakfast ([1]; single dose 2.5 mg): 0.1368
- Cmax, back transformed LSM ratio breakfast/no breakfast ([1]; single dose 2.5 mg): 0.2448
- AUC(0–t), back transformed LSM ratio breakfast/no breakfast ([1]; single dose 5 mg): 0.2318
- Cmax, back transformed LSM ratio breakfast/no breakfast ([1]; single dose 5 mg): 0.2922
- AUC(0–t), back transformed LSM ratio breakfast/no breakfast ([1]; single dose 10 mg): 0.1989
- Cmax, back transformed LSM ratio breakfast/no breakfast ([1]; single dose 10 mg): 0.2531
- AUC(0–t), back transformed LSM ratio breakfast/no breakfast ([1]; single dose 15 mg): 0.1884
- Cmax, back transformed LSM ratio breakfast/no breakfast ([1]; single dose 15 mg): 0.2085
- AUC(0–t), back transformed LSM ratio breakfast/no breakfast ([1]; single dose 20 mg): 0.2275
- Cmax, back transformed LSM ratio breakfast/no breakfast ([1]; single dose 20 mg): 0.2240
- fe144h [1, 6]: 0.0008 ^a %
- Ae144h [1, 6]: 24.30 (72.9) ^a ng
- fe144h [1, 7]: 0.0098%
- Ae144h [1, 7]: 213.28 (59.5) ng
- fe144h [1, 8]: 0.0021%
- Ae144h [1, 8]: 107.50 (63.4) ng
- fe144h ([1]; single dose 5 mg, no breakfast): 0.0077%
- Ae144h ([1]; single dose 5 mg, no breakfast): 306.59 (38.8) ng
- fe144h [1, 9]: 0.0016%
- Ae144h [1, 9]: 139.38 (49.9) ng
- fe144h [1, 10]: 0.0070%
- Ae144h [1, 10]: 598.14 (67.8) ng
- fe144h [1, 11]: 0.0013 ^a %
- Ae144h [1, 11]: 188.43 (37.2) ^a ng
- fe144h [1, 12]: 0.0070 ^a %
- Ae144h [1, 12]: 873.09 (68.4) ^a ng
- fe144h [1, 13]: 0.0021 ^a %
- Ae144h [1, 13]: 384.85 (55.6) ^a ng
- fe144h [1, 14]: 0.0088%
- Ae144h [1, 14]: 1623.23 (41.5) ng
- C4 Emax and AUEC, breakfast regimen compared with no‐breakfast regimen [2]: significantly greater elevations
- proportion of patients with first SBM within 24 h ([3]; 2.5 mg day^–1 (10/10)): 100%
- proportion of patients with first SBM within 24 h ([3]; 5 mg day^–1 (10/10)): 100%
- proportion of patients with first SBM within 24 h ([3]; 10 mg day^–1 (9/9)): 100%
- proportion of patients with first SBM within 24 h ([3]; 15 mg day^–1 (8/9)): 88.9%
- proportion of patients with first SBM within 24 h ([3]; 20 mg day^–1 (10/10)): 100%
- patients reporting worse abdominal discomfort ([3]; 20 mg day^–1 group): 40%
- patients reporting improvement of abdominal discomfort ([3]; 5 and 10 mg day^–1 groups): Nearly half
- time to the first SBM compared with placebo ([3]; M-test): evidently shorter
- changes in SBM frequency from baseline (Week –1) ([3]; M-test Weeks 1 and 2): dose‐dependent increases
- AEs associated with gastrointestinal disorders, % of patients [4, 15]: (80.0) %
- AEs associated with gastrointestinal disorders, n of patients [4, 15]: 8
- Any AEs, % of patients [4, 15]: (80.0) %
- Any AEs, n of patients [4, 15]: 8
- abdominal distention, % of patients [4, 15]: (30.0) %
- abdominal distention, n of patients [4, 15]: 3
- abdominal pain lower, % of patients [4, 15]: (40.0) %
- abdominal pain lower, n of patients [4, 15]: 4
- abdominal pain upper, n of patients [4, 15]: 0
- diarrhoea, % of patients [4, 15]: (10.0) %
- diarrhoea, n of patients [4, 15]: 1
- AEs associated with gastrointestinal disorders, % of patients [4, 16]: (80.0) %
- AEs associated with gastrointestinal disorders, n of patients [4, 16]: 8
- Any AEs, % of patients [4, 16]: (90.0) %
- Any AEs, n of patients [4, 16]: 9
- abdominal distention, % of patients [4, 16]: (30.0) %
- abdominal distention, n of patients [4, 16]: 3
- abdominal pain lower, % of patients [4, 16]: (30.0) %
- abdominal pain lower, n of patients [4, 16]: 3
- abdominal pain upper, % of patients [4, 16]: (20.0) %
- abdominal pain upper, n of patients [4, 16]: 2
- diarrhoea, % of patients [4, 16]: (40.0) %
- diarrhoea, n of patients [4, 16]: 4
- AEs associated with gastrointestinal disorders, % of patients [4, 17]: (77.8) %
- AEs associated with gastrointestinal disorders, n of patients [4, 17]: 7
- Any AEs, % of patients [4, 17]: (100.0) %
- Any AEs, n of patients [4, 17]: 9
- abdominal distention, % of patients [4, 17]: (22.2) %
- abdominal distention, n of patients [4, 17]: 2
- abdominal pain lower, % of patients [4, 17]: (33.3) %
- abdominal pain lower, n of patients [4, 17]: 3
- abdominal pain upper, % of patients [4, 17]: (22.2) %
- abdominal pain upper, n of patients [4, 17]: 2
- diarrhoea, % of patients [4, 17]: (44.4) %
- diarrhoea, n of patients [4, 17]: 4
- AEs associated with gastrointestinal disorders, % of patients [4, 18]: (70.0) %
- AEs associated with gastrointestinal disorders, n of patients [4, 18]: 7
- Any AEs, % of patients [4, 18]: (90.0) %
- Any AEs, n of patients [4, 18]: 9
- abdominal distention, % of patients [4, 18]: (40.0) %
- abdominal distention, n of patients [4, 18]: 4
- abdominal pain lower, % of patients [4, 18]: (40.0) %
- abdominal pain lower, n of patients [4, 18]: 4
- abdominal pain upper, n of patients [4, 18]: 0
- diarrhoea, % of patients [4, 18]: (40.0) %
- diarrhoea, n of patients [4, 18]: 4
- AEs associated with gastrointestinal disorders, % of patients [4, 19]: (90.0) %
- AEs associated with gastrointestinal disorders, n of patients [4, 19]: 9
- Any AEs, % of patients [4, 19]: (90.0) %
- Any AEs, n of patients [4, 19]: 9
- abdominal distention, % of patients [4, 19]: (60.0) %
- abdominal distention, n of patients [4, 19]: 6
- abdominal pain lower, % of patients [4, 19]: (50.0) %
- abdominal pain lower, n of patients [4, 19]: 5
- abdominal pain upper, % of patients [4, 19]: (20.0) %
- abdominal pain upper, n of patients [4, 19]: 2
- diarrhoea, % of patients [4, 19]: (80.0) %
- diarrhoea, n of patients [4, 19]: 8
- safety and tolerability ([4]; once‐daily administration, female and male patients): safe and tolerated up to 20 mg
- QTcF prolongation (>450 ms), categorical analysis [5]: no QTcF prolongation

— PMC6138487 (British Journal of Clinical Pharmacology, 2018)
